Hit rate of the full screen: of about 360,000 compounds, about 1,100 (0.31%) were called active.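 Rule for the calls: active = activation above the run cutoff, the mean activation of all test compounds plus 3 SD (cut at about 18% in these data); inactive = the rest.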 Shown is part of a subset that was picked to be rich in actives.
The compounds below were run against Muscarinic acetylcholine receptor M5 (Homo sapiens) (UniProt P08912) (assay: CHRM5 PAMs potentiating acetylcholine calcium signal – CHO-K1 cells, Fluo-8 calcium fluorescence, primary screen (AID 624038)). Settings: CHO-K1 hM5, Fluo-8 calcium, ACh EC20 PAM; at 3 µM; stronger effect = higher value; 0% = ACh EC20, 100% = ACh EC100.
Procedure, shortened: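 Probe or stimulus: acetylcholine, EC20 level; Assay system: human M5 receptor in CHO-K1 cells; Schedule: compound preincubation 140 s before EC20 acetylcholine addition; Technique: intracellular calcium via Fluo-8 fluorescence; Dosing: single-point, 3 µM nominal; Read-out basis: percent activation from peak-over-basal fluorescence ratio, scaled EC20-to-EC100 acetylcholine; Repeats: one well per compound, no replicates.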

Chain of Muscarinic acetylcholine receptor M5 (Homo sapiens) (P08912 whole entry, looked up): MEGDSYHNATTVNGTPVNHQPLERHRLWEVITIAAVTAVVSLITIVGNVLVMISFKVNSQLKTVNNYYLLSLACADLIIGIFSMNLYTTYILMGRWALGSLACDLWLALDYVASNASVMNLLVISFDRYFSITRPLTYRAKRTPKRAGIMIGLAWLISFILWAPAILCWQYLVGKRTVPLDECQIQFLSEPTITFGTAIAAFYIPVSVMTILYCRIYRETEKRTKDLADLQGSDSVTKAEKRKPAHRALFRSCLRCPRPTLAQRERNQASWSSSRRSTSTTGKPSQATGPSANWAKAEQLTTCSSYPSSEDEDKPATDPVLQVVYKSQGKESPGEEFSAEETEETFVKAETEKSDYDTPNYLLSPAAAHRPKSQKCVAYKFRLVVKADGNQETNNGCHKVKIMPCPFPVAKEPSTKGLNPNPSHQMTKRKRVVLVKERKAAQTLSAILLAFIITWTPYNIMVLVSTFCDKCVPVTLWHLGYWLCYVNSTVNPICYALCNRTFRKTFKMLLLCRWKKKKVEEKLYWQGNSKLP

activation, active:
Nc1ccn(CC(=O)N2CCN(c3ccccn3)CC2)c(=O)n1 19%
CCNC(=S)NNC(=O)C1CCN(Cc2ccccc2)CC1 22.7%
COc1ccc(OCc2cccc(C(=O)N3CCCC3)c2)cc1 19.1%
Cc1c(-c2cccc(Cl)c2)nc2ccccc2c1C(=O)OCC(=O)N(C)C1CCS(=O)(=O)C1 (configuration not stated) 20.2%
O=C(OC12CC3CC(CC(C3)C1)C2)c1ccc(NCc2cc(O)ccc2O)cc1 21.9%
CN(C)Cc1c(C#N)c2ccccc2n1C 18.2%
Cn1ncc(Br)c1C(=O)NC1CCCC1 36.9%
Cc1ccc(C)c(-n2c(SCC(=O)O)nc3sc4c(c3c2=O)CCCC4)c1 20.4%
CCOC(=O)c1cnc(-n2nc(C)cc2C)nc1-n1nc(C)cc1C 37.3%
CCN(CC)C(=O)CN(c1cccc(OC)c1)S(=O)(=O)c1ccc(C)cc1 24%
COc1cccc(OC)c1C(=O)Nc1ccc(N2CCCCC2)cc1 20.9%
O=C(NNC(=O)C1CCN(c2ncccn2)CC1)c1ccccc1 26.2%

activation, inactive:
Cc1ccccc1C(=O)Nc1ccccc1Sc1ccccc1 -14.3%
O=C(CCn1c(=O)oc2ccccc21)Nc1ccon1 3.01%
Cc1ccc(OCC(=O)N2CCN(S(=O)(=O)c3ccc(Cl)s3)CC2)cc1C 6.01%
CCCC(C)n1[nH]c(=O)c2c(C)cc(C)nc21 (configuration not stated) 4.59%
CC(C)(C)OC(=O)C[C@@H]1C/C=C\C[C@H](CC(=O)N[C@@H](CO)Cc2ccccc2)C(=O)N[C@H](Cc2ccccc2)COC1=O -0.44%
CCOC(=O)C1CCCN(C(=O)c2ccc(N(C)C)cc2)CC1 (configuration not stated) -2.3%
CCn1ccnc1CN(C)C(=O)c1ccc2nc(Cc3ccc(OC)cc3)oc2c1 -3.69%
O=C(NC(=S)N1CCCCC1c1cccnc1)c1ccccc1 (configuration not stated) 5.16%
Cc1c(C(=O)Nc2cccc(-c3nnc4n3CCCCC4)c2)oc2ccccc12 -11.2%
Cc1ccc(C(=O)NC2CCN(C(=O)Nc3ccc(F)cc3)CC2)cc1 -2.54%
COC(=O)CN(C(=S)Nc1ccc(Cl)cc1)C1CC(=O)N(c2ccc(OC)cc2)C1=O (configuration not stated) -18.4%
CC1CN(CCCOc2ccccc2-c2ccccc2)CC(C)O1 (configuration not stated) 0.63%
CCCC(CNC(=O)COC(=O)C1=NNC(=O)CC1)c1ccc(Cl)cc1Cl (configuration not stated) 8.77%
O=C(NC1=NCCS1)c1ccc(Cl)s1 2.85%
O=C(NC1CCN(C(=S)NCc2ccco2)CC1)c1ccc(F)cc1 -4.46%
CC(C)C(=O)Nc1ccc2c(c1)oc1ccccc12 -7.04%
C=CCn1c(=S)[nH]c2scc(-c3ccco3)c2c1=O -1.04%
CCCc1nc(N)nc2c1C(=O)CC(C)(C)C2 3.62%
Cc1cc(NS(=O)(=O)c2ccc(NC(=O)c3cccc(OC(F)F)c3)cc2)nc(C)n1 1.34%
COc1ccccc1C(=O)NC(=S)Nc1ccc(N2CCOCC2)cc1 4.29%
COc1ccc(NC(=O)CSc2nnc(-c3ccccc3F)n2C2CC2)cc1S(N)(=O)=O 4.72%
O=C(CNC(=O)c1ccccc1F)c1ccc(Br)cc1 1.83%
COc1cc(CNCc2ccc3c(c2)OCO3)c([N+](=O)[O-])cc1OC -5.12%
CC(=O)c1cnn(-c2cc(Oc3ccc(F)cc3)ncn2)c1C 0.64%
O=C(COC(=O)c1ccco1)Nc1ccc(Cl)cn1 4.61%
Cc1ccc(C(=O)NC2CCN(C(=O)Nc3ccccc3Cl)CC2)cc1 -7.16%
CCOc1ccccc1NC(=O)NC1CCCCCCC1 -0.6%
CC(C)Cn1cc(-c2cncc3nccn23)cn1 -3.57%
Cc1nc(Nc2ccccc2C)c2cnn(C)c2n1 -2.69%
COc1ccc2c(c1OC)C(=O)OC2Nc1nc(-c2ccccc2)cs1 (configuration not stated) 4.62%
CCc1ccc(N(CC)c2ncnc3nc[nH]c23)cc1 -3.31%
O=C(NC1CCCCC1)C1CCC(CNS(=O)(=O)c2ccccc2)CC1 (configuration not stated) -2.41%
Cc1ccc(S(=O)(=O)N(C)C)cc1NC(=O)COC(=O)/C=C/c1cccs1 1.46%
Cc1cccc(N(C(=O)Cc2cccs2)C(C(=O)NC2CCCC2)c2ccsc2)c1 (configuration not stated) -1.6%
COc1ccccc1NC(=O)c1c(Br)cnn1C 0.59%
